{"source": "ChEMBL document CHEMBL3351625", "about": "“Ethyl 2-(benzylidene)-7-methyl-3-oxo-2,3-dihydro-5H-thiazolo[3,2-a]pyrimidine-6-carboxylate analogues as a new scaffold for protein kinase casein kinase 2 inhibitor” (Bioorg Med Chem, 2014)", "key": {"NCI-N87": {"test_system": "NCI-N87", "assay": "Cytotoxicity against human NCI-N87 cells assessed as cell viability at 10 uM after 24 hrs by MTT assay", "type": "functional, cell-based", "in_short": "(§1)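 Lines from Korea Cell Line Bank, kept in RPMI1640 with serum and penicillin/streptomycin at 37 °C, 5% CO2. Seeded at 1 × 10⁴ cells/well and grown 24 h, then exposed to the inhibitor for 24 h. MTT added at 4 mg/mL final for 2 h, formazan taken up in DMSO, absorbance read at 570 nm. Run in quadruplicate.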"}, "TE-2 [1]": {"test_system": "TE-2", "assay": "Cytotoxicity against GFP-tagged human TE2 cells assessed as cell viability at 10 uM after 24 hrs by MTT assay", "type": "functional, cell-based", "in_short": "(§2)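 Esophageal TE2 cells stably carrying GFP or CK2α were plated at 1 × 10⁴ cells/well and grown 24 h. They were then exposed for 24 h, given MTT at 4 mg/mL final for 2 h, formazan dissolved in DMSO, absorbance at 570 nm.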"}, "AGS [2]": {"test_system": "AGS", "assay": "Cytotoxicity against human AGS cells assessed as cell viability at 10 uM after 24 hrs by MTT assay", "type": "functional, cell-based", "in_short": "(§3)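 AGS and HepG2 kept in Modified Eagle's Medium with serum and antibiotics at 37 °C, 5% CO2. Seeded at 1 × 10⁴ cells/well and grown 24 h, then exposed for 24 h. MTT at 4 mg/mL final for 2 h, formazan dissolved in DMSO, A570. Quadruplicate.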"}, "MKN-28 [3]": {"test_system": "MKN-28", "assay": "Cytotoxicity against human MKN28 cells assessed as cell viability at 10 uM after 24 hrs by MTT assay", "type": "functional, cell-based", "in_short": "as §1"}, "HepG2 [4]": {"test_system": "HepG2", "assay": "Cytotoxicity against human HepG2 cells assessed as cell viability at 10 uM after 24 hrs by MTT assay", "type": "functional, cell-based", "in_short": "as §3"}, "SNU484": {"test_system": "SNU484", "assay": "Cytotoxicity against human SNU484 cells assessed as cell viability at 10 uM after 24 hrs by MTT assay", "type": "functional, cell-based", "in_short": "as §1"}, "Hep 3B2": {"test_system": "Hep 3B2", "assay": "Cytotoxicity against human Hep3B cells assessed as cell viability at 10 uM after 24 hrs by MTT assay", "type": "functional, cell-based", "in_short": "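Hep3B kept in Dulbecco's Modified Eagle's Medium with serum and antibiotics at 37 °C, 5% CO2. Seeded at 1 × 10⁴ cells/well and grown 24 h, then exposed for 24 h. MTT at 4 mg/mL final for 2 h, DMSO solubilisation, A570. Quadruplicate.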"}, "SK-HEP1 [5]": {"test_system": "SK-HEP1", "assay": "Cytotoxicity against human SKHEP1 cells assessed as cell viability at 10 uM after 24 hrs by MTT assay", "type": "functional, cell-based"}, "TE-2 [6]": {"test_system": "TE-2", "assay": "Cytotoxicity against human TE2 cells expressing CK2 assessed as cell viability at 10 uM after 24 hrs by MTT assay", "type": "functional, cell-based", "in_short": "as §2"}, "SNU761": {"test_system": "SNU761", "assay": "Cytotoxicity against human SNU761 cells assessed as cell viability at 10 uM after 24 hrs by MTT assay", "type": "functional, cell-based", "in_short": "as §1"}, "SNU878": {"test_system": "SNU878", "assay": "Cytotoxicity against human SNU878 cells assessed as cell viability at 10 uM after 24 hrs by MTT assay", "type": "functional, cell-based", "in_short": "as §1"}, "SNU739 [7]": {"test_system": "SNU739", "assay": "Cytotoxicity against human SNU739 cells assessed as cell viability at 10 uM after 24 hrs by MTT assay"}, "MKN-74": {"test_system": "MKN-74", "assay": "Cytotoxicity against human MKN74 cells assessed as cell viability at 10 uM after 24 hrs by MTT assay", "type": "functional, cell-based", "in_short": "as §1"}, "[8]": {"target": "Mitogen-activated protein kinase 11 (Homo sapiens) (UniProt Q15759)", "assay": "Inhibition of human SAPK2b assessed as residual activity at 10 uM by KinaseProfiler assay", "in_short": "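Radioactive phosphorylation assays were run by an outsourced profiling service. Each of 31 human kinases was tested with inhibitor at 10 µM. Residual activity is expressed as a percentage of the mean activity in positive-control wells, which contained all reaction components except inhibitor plus DMSO as solvent control.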"}, "MKN-1 [9]": {"test_system": "MKN-1", "assay": "Cytotoxicity against human MKN1 cells assessed as cell viability at 10 uM after 24 hrs by MTT assay", "type": "functional, cell-based", "in_short": "as §1"}, "SNU668": {"test_system": "SNU668", "assay": "Cytotoxicity against human SNU668 cells assessed as cell viability at 10 uM after 24 hrs by MTT assay", "type": "functional, cell-based", "in_short": "as §1"}, "MKN-45": {"test_system": "MKN-45", "assay": "Cytotoxicity against human MKN45 cells assessed as cell viability at 10 uM after 24 hrs by MTT assay", "type": "functional, cell-based", "in_short": "as §1"}, "MKN-28 [10]": {"test_system": "MKN-28", "assay": "Induction of apoptosis in TRAIL-resistant human MKN28 cells assessed as cell death at 10 uM after 24 hrs and subsequently treated with TRAIL 200 ng/ml for 2 hr by Annexin-V-FLUOS staining", "type": "functional, cell-based", "in_short": "(§4)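 Cells were left untreated or pretreated with the inhibitor at 10 µM for 24 h, then exposed to TRAIL (200 ng/mL) for 2 h. They were then washed with PBS and stained with Annexin-V-FLUOS/propidium iodide for 15 min. Apoptotic cells were counted by fluorescence microscopy. Viability was assessed in parallel by MTT. Data are given as mean ± SD.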"}, "[11]": {"target": "Casein kinase II subunit alpha (Homo sapiens) (UniProt P68400)", "assay": "Inhibition of recombinant human CK2alpha assessed as inhibition of phosphorylation of GST-CS at 10 uM by Coomassie brilliant blue staining based autoradiography"}, "AGS [12]": {"test_system": "AGS", "assay": "Induction of apoptosis in TRAIL-resistant human AGS cells assessed as cell death at 10 uM after 24 hrs and subsequently treated with TRAIL 200 ng/ml for 2 hr by Annexin-V-FLUOS staining", "type": "functional, cell-based", "in_short": "as §4"}, "MKN-1 [13]": {"test_system": "MKN-1", "assay": "Induction of apoptosis in TRAIL-resistant human MKN1 cells assessed as cell death at 10 uM after 24 hrs and subsequently treated with TRAIL 200 ng/ml for 2 hr by Annexin-V-FLUOS staining", "type": "functional, cell-based", "in_short": "as §4"}, "[14]": {"target": "Casein kinase II (Homo sapiens) (UniProt P67870+P68400+P19784)", "assay": "(§5) Inhibition of human CK2 assessed as residual activity by KinaseProfiler assay", "type": "protein-complex assay"}, "SNU739 [15]": {"test_system": "SNU739", "assay": "Induction of apoptosis in TRAIL-resistant human SNU739 cells assessed as cell death at 10 uM after 24 hrs and subsequently treated with TRAIL 200 ng/ml for 2 hr by Annexin-V-FLUOS staining", "type": "functional, cell-based", "in_short": "as §4"}, "Casein kinase II [16]": {"target": "T1, Casein kinase II (Homo sapiens, UniProt P19784+P67870+P68400)", "assay": "Competitive inhibition of human CK2 assessed as competitive with respect to ATP", "type": "protein-complex assay"}, "SK-HEP1 [17]": {"test_system": "SK-HEP1", "assay": "Induction of apoptosis in TRAIL-resistant human SKHEP1 cells assessed as cell death at 10 uM after 24 hrs and subsequently treated with TRAIL 200 ng/ml for 2 hr by Annexin-V-FLUOS staining", "type": "functional, cell-based", "in_short": "as §4"}, "[18]": {"target": "Casein kinase II subunit alpha (Homo sapiens) (UniProt P68400)", "assay": "Inhibition of recombinant human CK2alpha assessed as inhibition of phosphorylation of GST-CS by Coomassie brilliant blue staining based autoradiography"}, "HepG2 [19]": {"test_system": "HepG2", "assay": "Induction of apoptosis in TRAIL-resistant human HepG2 cells assessed as cell death at 10 uM after 24 hrs and subsequently treated with TRAIL 200 ng/ml for 2 hr by Annexin-V-FLUOS staining", "type": "functional, cell-based", "in_short": "as §4"}, "Casein kinase II [20]": {"target": "T1, Casein kinase II", "assay": "as §5", "type": "protein-complex assay"}}, "note": "The source made the active and inactive calls. No cut-off for these calls is given here.", "data": [{"smiles": "Brc1c(Br)c(Br)c2[nH]nnc2c1Br", "values": [{"measurement": "Activity", "setting": "NCI-N87", "result": "Active"}, {"measurement": "Activity", "setting": "TE-2 [1]", "result": "Active"}, {"measurement": "Activity", "setting": "AGS [2]", "result": "Active"}, {"measurement": "Activity", "setting": "MKN-28 [3]", "result": "Active"}, {"measurement": "Activity", "setting": "HepG2 [4]", "result": "Active"}, {"measurement": "Activity", "setting": "SNU484", "result": "Active"}, {"measurement": "Activity", "setting": "Hep 3B2", "result": "Active"}, {"measurement": "Activity", "setting": "SK-HEP1 [5]", "result": "Active"}, {"measurement": "Activity", "setting": "TE-2 [6]", "result": "Active"}, {"measurement": "Activity", "setting": "SNU761", "result": "Active"}, {"measurement": "Activity", "setting": "SNU878", "result": "Active"}, {"measurement": "Activity", "setting": "SNU739 [7]", "result": "Active"}, {"measurement": "Activity", "setting": "MKN-74", "result": "Active"}, {"measurement": "Activity", "setting": "[8]", "result": 112, "unit": "%"}, {"measurement": "Activity", "setting": "MKN-1 [9]", "result": "Active"}, {"measurement": "Activity", "setting": "SNU668", "result": "Active"}, {"measurement": "Activity", "setting": "MKN-45", "result": "Active"}]}, {"smiles": "CCOC(=O)C1=C(C)N=c2s/c(=C\\c3ccc(O)c(O)c3)c(=O)n2C1c1ccc(Cl)cc1", "note": "(configuration not stated)", "values": [{"measurement": "Activity", "setting": "NCI-N87", "result": "Active"}, {"measurement": "Activity", "setting": "TE-2 [1]", "result": "Active"}, {"measurement": "Activity", "setting": "AGS [2]", "result": "Active"}, {"measurement": "Activity", "setting": "MKN-28 [3]", "result": "Active"}, {"measurement": "Activity", "setting": "HepG2 [4]", "result": "Active"}, {"measurement": "Activity", "setting": "MKN-28 [10]", "result": "Active"}, {"measurement": "inhibition", "setting": "[11]", "result": "Active"}, {"measurement": "Activity", "setting": "SNU484", "result": "Active"}, {"measurement": "Activity", "setting": "Hep 3B2", "result": "Active"}, {"measurement": "Activity", "setting": "AGS [12]", "result": "Active"}, {"measurement": "Activity", "setting": "SK-HEP1 [5]", "result": "Active"}, {"measurement": "Activity", "setting": "MKN-1 [13]", "result": "Active"}, {"measurement": "Activity", "setting": "[14]", "result": "Active"}, {"measurement": "Activity", "setting": "TE-2 [6]", "result": "Active"}, {"measurement": "Activity", "setting": "SNU739 [15]", "result": "Active"}, {"measurement": "Activity", "setting": "SNU761", "result": "Active"}, {"measurement": "Activity", "setting": "SNU878", "result": "Active"}, {"measurement": "Activity", "setting": "SNU739 [7]", "result": "Active"}, {"measurement": "Ki", "setting": "Casein kinase II [16]", "result": 780, "unit": "nM"}, {"measurement": "Activity", "setting": "MKN-74", "result": "Active"}, {"measurement": "Activity", "setting": "[8]", "result": 114, "unit": "%"}, {"measurement": "Activity", "setting": "SK-HEP1 [17]", "result": "Active"}, {"measurement": "Activity", "setting": "MKN-1 [9]", "result": "Active"}, {"measurement": "inhibition", "setting": "[18]", "result": "Active"}, {"measurement": "Activity", "setting": "HepG2 [19]", "result": "Active"}, {"measurement": "Activity", "setting": "SNU668", "result": "Active"}, {"measurement": "Activity", "setting": "MKN-45", "result": "Active"}]}, {"smiles": "CCOC(=O)C1=C(C)N=c2s/c(=C\\c3cc(O)c(O)c(O)c3)c(=O)n2C1c1ccc(Cl)cc1", "note": "(configuration not stated)", "values": [{"measurement": "inhibition", "setting": "[11]", "result": "Active"}, {"measurement": "IC50", "setting": "Casein kinase II [20]", "result": 8.79, "unit": "µM"}, {"measurement": "Activity", "setting": "[8]", "result": 101, "unit": "%"}]}]}
